From ChEMBL document CHEMBL1127630, “New dual inhibitors of neutral endopeptidase and angiotensin-converting enzyme: rational design, bioavailability, and pharmacological responses in experimental hypertension” (J Med Chem, 1994)
pIC50, pKi: −log10 of the molar value.

Columns and labels:
[1] = target: T1, Angiotensin-converting enzyme (Mus musculus, UniProt P09470); experiment: Inhibitory potency against angiotensin converting enzyme by displacement of [3H]trandolaprilate binding in mouse lung
T1 sequence (P09470 whole entry): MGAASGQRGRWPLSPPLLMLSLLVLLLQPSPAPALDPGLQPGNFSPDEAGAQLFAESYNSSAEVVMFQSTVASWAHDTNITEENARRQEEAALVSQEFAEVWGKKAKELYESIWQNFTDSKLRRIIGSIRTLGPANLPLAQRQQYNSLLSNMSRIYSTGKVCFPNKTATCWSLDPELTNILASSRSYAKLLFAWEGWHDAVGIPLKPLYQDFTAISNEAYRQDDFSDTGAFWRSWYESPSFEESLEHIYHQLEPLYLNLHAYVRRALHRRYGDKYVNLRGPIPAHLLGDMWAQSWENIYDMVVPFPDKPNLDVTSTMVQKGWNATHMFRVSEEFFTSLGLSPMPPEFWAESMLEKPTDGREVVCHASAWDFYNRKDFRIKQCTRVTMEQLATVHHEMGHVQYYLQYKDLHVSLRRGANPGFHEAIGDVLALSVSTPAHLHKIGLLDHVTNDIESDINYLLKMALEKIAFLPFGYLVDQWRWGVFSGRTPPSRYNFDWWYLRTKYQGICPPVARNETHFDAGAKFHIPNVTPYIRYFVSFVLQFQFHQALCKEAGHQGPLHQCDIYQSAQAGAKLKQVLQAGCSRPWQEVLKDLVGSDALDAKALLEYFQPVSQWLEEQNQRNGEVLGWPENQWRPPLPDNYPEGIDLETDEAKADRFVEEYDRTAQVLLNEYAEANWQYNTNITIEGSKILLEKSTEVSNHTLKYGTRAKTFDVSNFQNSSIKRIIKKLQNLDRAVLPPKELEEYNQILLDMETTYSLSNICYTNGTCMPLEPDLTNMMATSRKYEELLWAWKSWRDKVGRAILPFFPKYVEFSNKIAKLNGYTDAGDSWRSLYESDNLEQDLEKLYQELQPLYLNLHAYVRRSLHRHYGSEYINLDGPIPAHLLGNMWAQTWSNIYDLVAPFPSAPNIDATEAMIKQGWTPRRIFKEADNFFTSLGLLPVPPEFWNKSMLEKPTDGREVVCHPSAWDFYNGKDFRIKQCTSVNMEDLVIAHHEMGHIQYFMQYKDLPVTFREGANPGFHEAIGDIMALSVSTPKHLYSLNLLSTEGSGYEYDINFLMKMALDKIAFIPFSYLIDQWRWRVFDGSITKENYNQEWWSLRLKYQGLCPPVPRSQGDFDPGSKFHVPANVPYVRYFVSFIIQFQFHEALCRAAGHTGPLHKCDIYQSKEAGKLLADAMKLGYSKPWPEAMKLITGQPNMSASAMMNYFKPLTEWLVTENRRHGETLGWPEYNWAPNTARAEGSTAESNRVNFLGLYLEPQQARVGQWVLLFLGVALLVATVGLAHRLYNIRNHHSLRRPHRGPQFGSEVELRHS

[2] = target: T2, Angiotensin-converting enzyme (Mus musculus) (UniProt P09470); experiment: Inhibition of lung Angiotensin Converting Enzyme (ACE) in mouse at a dose of 2.6*10e-5 mol/kg after 20 min oral administration
T2 sequence (whole entry): T1 sequence (P09470 whole entry)
Procedure, shortened: (§1)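 Prescreen in mice: single oral dose of 2.6 X 10-5 mol/kg of prodrug (thioacetyl and benzyl ester protected, tested as stereoisomer mixtures). Inhibition of binding of a tritiated ACE probe to lung measured 20 and 60 min after dosing. Mean ± SEM of three experiments, three mice each.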

[3] = target: T2, Angiotensin-converting enzyme (Mus musculus); experiment: In vivo inhibition of lung Angiotensin Converting Enzyme (ACE) in mouse at a dose of 2.6*10e-5 mol/kg after 60 min oral administration; type: functional, organism-based; procedure, shortened: as §1
[4] = target: T3, Neprilysin (Mus musculus) (UniProt Q61391); experiment: Inhibition of Neutral Endopeptidase activity was measured by using the displacement of [3H]-HACBOGly from mouse kidney after 1 hr oral administration; design: scale not given: the % may be the effect or the level left
T3 sequence (whole entry): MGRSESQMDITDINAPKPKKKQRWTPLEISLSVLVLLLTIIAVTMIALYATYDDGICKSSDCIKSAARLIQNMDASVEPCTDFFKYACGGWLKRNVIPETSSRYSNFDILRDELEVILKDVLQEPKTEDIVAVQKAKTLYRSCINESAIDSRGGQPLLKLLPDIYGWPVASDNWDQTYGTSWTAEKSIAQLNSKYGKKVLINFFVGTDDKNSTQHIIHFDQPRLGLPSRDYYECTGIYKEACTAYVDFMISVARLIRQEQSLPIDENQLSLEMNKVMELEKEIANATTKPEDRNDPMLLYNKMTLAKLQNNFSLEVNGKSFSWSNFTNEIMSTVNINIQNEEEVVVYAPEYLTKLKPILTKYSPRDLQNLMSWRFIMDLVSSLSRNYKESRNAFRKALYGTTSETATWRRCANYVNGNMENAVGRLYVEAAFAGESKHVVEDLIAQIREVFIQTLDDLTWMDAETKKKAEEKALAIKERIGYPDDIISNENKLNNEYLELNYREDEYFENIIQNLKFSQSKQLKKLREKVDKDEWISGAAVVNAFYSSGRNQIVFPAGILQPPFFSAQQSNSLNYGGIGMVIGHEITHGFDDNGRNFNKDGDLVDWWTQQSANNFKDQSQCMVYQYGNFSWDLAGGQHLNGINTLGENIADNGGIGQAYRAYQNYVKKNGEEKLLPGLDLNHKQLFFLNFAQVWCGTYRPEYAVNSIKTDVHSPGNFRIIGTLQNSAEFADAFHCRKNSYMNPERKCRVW
Procedure, shortened: (§2)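 Mice dosed orally at 2.6 X 10-6 mol/kg in 10% ethanol/10% cremophor/80% water. [3H]HACBOGly (1 uCi) injected iv at intervals after dosing. Kidneys taken 15 min later, homogenized in 50 mM Tris-HCl pH 7.4 at 4 °C and filtered, radioactivity counted. Inhibition expressed as percent displacement versus control. Nonspecific binding defined with coinjected retrothiorphan (10.000 eq).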

[5] = target: T2, Angiotensin-converting enzyme (Mus musculus); experiment: In vivo inhibition of lung ACE was observed at 240 min after oral administration of the compound; type: functional, organism-based; design: concentration or dose not given beside the values
[6] = target: T3, Neprilysin (Mus musculus); experiment: Inhibition of Neutral Endopeptidase activity was measured by using the displacement of [3H]HACBOGly from mouse kidney after 2 hr oral administration; design: scale not given: the % may be the effect or the level left; procedure, shortened: as §2
[7] = target: T2, Angiotensin-converting enzyme (Mus musculus); experiment: In vivo inhibition of lung ACE was observed at 30 min after oral administration of the compound; type: organism-based; design: concentration or dose not given beside the values
[8] = target: T3, Neprilysin (Mus musculus); experiment: Inhibition of Neutral Endopeptidase activity was measured by using the displacement of [3H]HACBOGly from mouse kidney after 4 hr oral administration; design: scale not given: the % may be the effect or the level left; procedure, shortened: as §2
[9] = target: T2, Angiotensin-converting enzyme (Mus musculus); experiment: In vivo inhibition of lung ACE was observed at 120 min after oral administration of the compound; type: functional, organism-based; design: concentration or dose not given beside the values
Mus musculus = experiment: In vivo inhibition of lung ACE was observed at 60 min after oral administration; type: functional; design: concentration or dose not given beside the values

Structure (SMILES): CC(c1ccc(F)c(F)c1)C(CS)C(=O)NC(Cc1ccc(O)cc1)C(=O)O (stereo not drawn)
- pIC50 [1]: 8.35

Structure (SMILES): CCC(NC(=O)C(CS)C(C)c1ccccc1)C(=O)O (stereo not drawn)
- pIC50 [1]: 8.27

Structure (SMILES): CCCC[C@H](NC(=O)C(CSC(C)=O)C(C)c1ccccc1)C(=O)OCc1ccccc1 (stereo partly drawn)
- inhibition [2]: 34%
- inhibition [3]: 41%

Structure (SMILES): COc1ccc(C(C)C(CS)C(=O)NC(Cc2ccc(O)cc2)C(=O)O)cc1 (stereo not drawn)
- pIC50 [1]: 8.44

Structure (SMILES): CC(c1ccc(F)cc1)C(CS)C(=O)NC(Cc1ccc(O)cc1)C(=O)O (stereo not drawn)
- pIC50 [1]: 8.16

Structure (SMILES): C[C@H](NC(=O)[C@H](CS)[C@@H](C)c1ccccc1)C(=O)O (stereo in doubt; 44c)
- pKi [1]: 8.35

Structure (SMILES): C[C@H](c1ccccc1)[C@@H](CS)C(=O)N[C@@H](Cc1ccccc1)C(=O)O
- pKi [1]: 8.00

Structure (SMILES): CC[C@H](NC(=O)C(CSC(=O)c1ccccc1)C(C)c1ccccc1)C(=O)O (stereo partly drawn)
- Control [4]: 100%
- Control [5]: 30%
- Control [6]: 97%
- Control [7]: 73%
- Control [8]: 73%
- Control [9]: 39%
- Control (Mus musculus): 57%

Structure (SMILES): C[C@H](NC(=O)[C@H](CS)[C@@H](C)c1ccccc1)C(=O)O (stereo in doubt; 44a)
- pKi [1]: 7.10

Structure (SMILES): C[C@H](NC(=O)[C@H](CS)[C@@H](C)c1ccccc1)C(=O)O (stereo in doubt; 44d)
- pKi [1]: 7.02

Structure (SMILES): O=C(NC(Cc1ccc(O)cc1)C(=O)O)C(CS)Cc1ccccc1 (stereo not drawn)
- pIC50 [1]: 7.60

Structure (SMILES): CC(C)C(NC(=O)C(CS)C(C)c1ccccc1)C(=O)O (stereo not drawn)
- pIC50 [1]: 7.00

Structure (SMILES): CCC(c1ccccc1)C(CS)C(=O)NC(Cc1ccc(O)cc1)C(=O)O (stereo not drawn)
- pIC50 [1]: 6.96

Structure (SMILES): CC(NC(=O)C(CS)C(C)c1ccc2c(c1)OCO2)C(=O)O (stereo not drawn)
- pIC50 [1]: 8.02

Structure (SMILES): C[C@@H](c1ccccc1)[C@@H](CS)C(=O)N[C@@H](Cc1ccccc1)C(=O)O (stereo in doubt; 48a)
- pKi [1]: 7.59

Structure (SMILES): C[C@H](NC(=O)[C@H](CS)[C@@H](C)c1ccccc1)C(=O)O (stereo in doubt; 44b)
- pKi [1]: 7.80

Structure (SMILES): CC(c1ccccc1)C(CS)C(=O)NC(Cc1ccc(O)cc1)C(=O)O (stereo not drawn)
- pIC50 [1]: 8.37

Structure (SMILES): CC(c1ccccc1)C(CS)C(=O)N[C@@H](C)C(=O)O (stereo partly drawn)
- pIC50 [1]: 7.70

Structure (SMILES): CC(NC(=O)C(CS)C(C)c1ccc(F)cc1)C(=O)O (stereo not drawn)
- pIC50 [1]: 8.00

Structure (SMILES): CC(c1ccccc1)C(CS)C(=O)NCC(=O)O (stereo not drawn)
- pIC50 [1]: 7.49

Structure (SMILES): COc1ccc(C(C)C(CS)C(=O)NC(Cc2ccc(O)cc2)C(=O)O)cc1OC (stereo not drawn)
- pIC50 [1]: 8.40
